The text below walks through data of publication PMC7686291 (Psychopharmacology, 2020).

Where a name gives a salt, the structure may show the parent alone. Some results are limits rather than exact numbers.

For assay [1], the target named is norepinephrine transporters (NET) (Rattus norvegicus, UniProt Q63380). Nature of the assay: Transporter release assay, [3H]MPP+ via NET, rat brain synaptosomes. It is filed as biochemical. The following applies: for NET release %Emax: % of maximal release defined with 10 μM tyramine; for Times more potent than MDMA at NET release / Times more potent than MDA at NET release: ratio of EC50 values, synaptosomes; for Emax: read-out: NET release %Emax. In outline:
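Male Sprague-Dawley rat whole brain minus striatum and cerebellum gave synaptosomes in 10% sucrose with 1 μM reserpine, 100 nM GBR12935 and citalopram. After 1 h preloading with 9 nM [3H]MPP+ in Krebs-phosphate buffer, incubated 30 min with varied test compound concentrations. Filtration, then scintillation counting of retained radioactivity. EC50 from non-linear regression; efficacy as % of 10 μM tyramine release.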

In assay [2] the target is serotonin transporters (SERT) (Rattus norvegicus, UniProt P31652). As to the kind of experiment: Transporter release assay, [3H]5-HT via SERT, rat brain synaptosomes. The following applies: for SERT release %Emax: % of maximal release defined with 100 μM tyramine; for Emax: read-out: SERT release %Emax. It counts as biochemical. Summed up:
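Synaptosomes from whole brain minus striatum and cerebellum of male Sprague-Dawley rats, made in 10% sucrose with 1 μM reserpine plus 100 nM GBR12935 and nomifensine. Preloaded 1 h to steady state with 5 nM [3H]5-HT in Krebs-phosphate buffer, then incubated 5 min with test compound at various concentrations. Stopped by vacuum filtration; retained label counted by scintillation. EC50 from non-linear regression; efficacy as % of release by 100 μM tyramine.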

For assay [3], the target named is dopamine transporters (DAT) (Rattus norvegicus, UniProt P23977). Nature of the assay: Transporter release assay, [3H]MPP+ via DAT, rat brain synaptosomes. The following applies: for DAT release %Emax: % of maximal release defined with 10 μM tyramine; for Times more potent than MDMA at DAT release / Times more potent than MDA at DAT release: ratio of EC50 values, synaptosomes; for Emax: read-out: DAT release %Emax. It is filed as biochemical. In outline:
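Striatal synaptosomes from male Sprague-Dawley rats, prepared in 10% sucrose containing 1 μM reserpine; no unlabeled blockers added. Loaded 1 h to steady state with 9 nM [3H]MPP+ in Krebs-phosphate buffer; test compound at various concentrations added for 30 min. Ended by rapid vacuum filtration and scintillation counting of filter-bound radioactivity. EC50 by non-linear regression; efficacy relative to maximal release by 10 μM tyramine.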

Assay [4] relates to extracellular 5-HT in nucleus accumbens. As to the kind of experiment: In vivo microdialysis in nucleus accumbens, dialysate 5-HT. Further details: species or system rat. The following applies: male rats. In outline:
(§1)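 Male Sprague-Dawley rats (300–400 g) were fitted with a jugular catheter and a nucleus accumbens guide cannula under pentobarbital (60 mg/kg i.p.), with ≥1 week recovery. Probes (2×0.5 mm) were perfused with Ringers' at 0.6 μL/min overnight. 20-min dialysates were assayed by microbore HPLC-ECD. After three stable baselines: i.v. dose at time zero, threefold higher dose at 60 min. Saline 1 mL/kg controls; n = 7/group; % baseline; dose × time ANOVA, Bonferroni.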

The subject of assay [5] is human transporters (DAT, SERT). The following applies: cited from earlier work; for DAT/SERT ratio in transfected cells: ref Luethi et al. 2019; for DAT/SERT ratio from uptake inhibition potencies: transfected HEK cells, human transporters, ref Rickli et al. 2015.
The test system of assay [6] is conscious male rats. Nature of the assay: Horizontal ambulation. It is filed as in vivo, rat. The following applies: for Duration of behavioral activation (forward ambulation) post-injection: i.v. In outline:
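Conscious, tethered male Sprague-Dawley rats (300–400 g) with jugular catheters were placed overnight in photobeam arenas during accumbens microdialysis. Horizontal-plane movement was counted in 20-min bins over 120 min. Two i.v. injections: first dose at time zero, threefold higher dose 60 min later. Saline (1 mL/kg) controls; n = 7/group. Data normalized to three preinjection bins; dose × time ANOVA versus saline with Bonferroni tests.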

Assay [7] concerns dialysate dopamine in corpus striatum. The following applies: oral 0.08 mmol/kg (~17 mg/kg), male CD-1 mice, ref Fuwa et al. 2016; cited from earlier work.
Assay [8] deals with rats. The following applies: rats trained with MDMA 1.5 mg/kg i.p., ref Dolan et al. (2017), cited from earlier work.
Assay [9] concerns extracellular dopamine in nucleus accumbens. Nature of the assay: In vivo microdialysis in nucleus accumbens, dialysate dopamine. Further details: species or system rat. The following applies: male rats; for Peak increase of dialysate dopamine above baseline: 1.0 mg/kg i.v. given 60 min after 0.3 mg/kg. Summed up: as §1
For assay [10], the system named is mice. The following applies: ref Dolan et al. (2017), cited from earlier work.
The subject of assay [11] is dialysate 5-HT in corpus striatum. The following applies: ref Fuwa et al. 2016, cited from earlier work.
The mark [12] stands for this setting: ratio of EC50 values, synaptosomes.
Where [13] appears, read: 3 mg/kg i.v. given 60 min after 1 mg/kg.
The mark [14] stands for this setting: 1.0 mg/kg i.v. given 60 min after 0.3 mg/kg.

Chain of norepinephrine transporters (NET) (Q63380 1-617): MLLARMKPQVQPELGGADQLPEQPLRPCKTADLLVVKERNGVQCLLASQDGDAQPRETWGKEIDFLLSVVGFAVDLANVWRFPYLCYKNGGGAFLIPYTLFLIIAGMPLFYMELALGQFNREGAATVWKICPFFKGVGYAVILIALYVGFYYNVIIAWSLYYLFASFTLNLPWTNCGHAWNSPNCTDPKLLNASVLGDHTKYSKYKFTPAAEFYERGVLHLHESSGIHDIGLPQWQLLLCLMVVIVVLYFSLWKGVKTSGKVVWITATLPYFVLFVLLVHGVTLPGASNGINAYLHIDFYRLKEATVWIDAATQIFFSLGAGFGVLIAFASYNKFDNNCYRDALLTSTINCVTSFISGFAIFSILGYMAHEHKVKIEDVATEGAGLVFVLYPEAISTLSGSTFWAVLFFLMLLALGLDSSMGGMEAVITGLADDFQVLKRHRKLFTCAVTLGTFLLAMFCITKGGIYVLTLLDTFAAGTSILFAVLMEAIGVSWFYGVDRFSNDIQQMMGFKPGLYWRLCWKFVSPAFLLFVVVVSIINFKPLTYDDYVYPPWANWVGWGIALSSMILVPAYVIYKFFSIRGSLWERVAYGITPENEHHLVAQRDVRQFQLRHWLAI
Chain of serotonin transporters (SERT) (P31652 whole entry): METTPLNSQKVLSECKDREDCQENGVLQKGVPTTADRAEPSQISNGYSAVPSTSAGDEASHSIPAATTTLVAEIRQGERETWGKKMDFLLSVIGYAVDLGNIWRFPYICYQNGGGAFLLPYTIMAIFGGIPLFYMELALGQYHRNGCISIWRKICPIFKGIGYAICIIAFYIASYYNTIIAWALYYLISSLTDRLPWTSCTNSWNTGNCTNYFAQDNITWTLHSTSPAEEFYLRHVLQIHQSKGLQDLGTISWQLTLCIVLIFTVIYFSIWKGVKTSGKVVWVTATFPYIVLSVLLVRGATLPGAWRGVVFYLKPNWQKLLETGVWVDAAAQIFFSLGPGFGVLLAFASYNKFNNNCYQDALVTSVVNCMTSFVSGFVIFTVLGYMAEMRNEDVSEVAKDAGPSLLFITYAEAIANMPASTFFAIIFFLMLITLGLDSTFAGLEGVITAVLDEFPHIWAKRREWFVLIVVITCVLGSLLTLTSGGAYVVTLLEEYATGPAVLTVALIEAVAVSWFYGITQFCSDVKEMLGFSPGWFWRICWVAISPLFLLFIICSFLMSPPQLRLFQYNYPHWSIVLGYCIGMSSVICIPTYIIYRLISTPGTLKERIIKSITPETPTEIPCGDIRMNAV
Chain of dopamine transporters (DAT) (P23977 whole entry): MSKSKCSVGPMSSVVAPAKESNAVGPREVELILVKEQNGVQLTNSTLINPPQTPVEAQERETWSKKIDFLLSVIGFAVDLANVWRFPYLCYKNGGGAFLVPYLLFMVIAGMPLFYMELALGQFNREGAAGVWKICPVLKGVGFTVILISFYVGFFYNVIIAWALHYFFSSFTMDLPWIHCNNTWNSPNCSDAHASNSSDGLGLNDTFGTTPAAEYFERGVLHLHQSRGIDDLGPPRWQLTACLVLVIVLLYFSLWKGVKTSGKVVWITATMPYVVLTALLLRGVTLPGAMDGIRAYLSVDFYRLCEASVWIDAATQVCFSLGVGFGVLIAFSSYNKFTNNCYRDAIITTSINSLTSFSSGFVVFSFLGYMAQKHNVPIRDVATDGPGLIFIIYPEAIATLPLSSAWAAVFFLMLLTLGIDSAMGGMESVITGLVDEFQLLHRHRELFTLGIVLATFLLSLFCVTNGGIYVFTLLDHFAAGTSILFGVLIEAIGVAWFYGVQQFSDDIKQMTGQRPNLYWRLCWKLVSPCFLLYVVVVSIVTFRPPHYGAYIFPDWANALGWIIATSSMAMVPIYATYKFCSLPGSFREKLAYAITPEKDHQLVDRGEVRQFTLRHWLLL

For `CNC(C)Cc1ccc2occc2c1` (stereo not shown) [5-MAPB], in assay [1], the “NET release %Emax” value worked out at 99% and the “Times more potent than MDMA at NET release” value is listed as at least 3.75 times. In addition, in assay [2], the “SERT release %Emax” value amounted to 103%. In addition, the “Times more potent than MDMA at SERT release” value in [2] (setting [12]) is reported as “up to 2.5 times”. In addition, in assay [3], the “DAT release %Emax” value was 103% and the “Times more potent than MDMA at DAT release” value is “at least 3 times”.
As a reminder, the EC50 is the concentration giving half of the maximal effect. As a reminder, the Emax is the size of the effect at its maximum, as opposed to the concentration needed. In the case of `CC(N)Cc1ccc2c(c1)OCO2` (racemic) [MDA, (±)-3,4-Methylenedioxyamphetamine HCl, reference compound], the EC50 was 47 ± 7 nM in assay [1], 162 ± 28 nM in assay [2] and 106 ± 7 nM in [3]. The Emax is 91% in [1], 109% in assay [2] and 104% in assay [3]. Moreover, the “Peak effect on dialysate 5-HT above baseline” value came out at 4.6 fold in [4] (1 mg/kg i.v., first dose) and 11.2 fold in assay [4] (setting [13]). Besides, the “Fold less potent than 5-APB and 6-APB at increasing dialysate 5-HT” value in [4] (in vivo microdialysis, i.v.) amounted to 3 fold. The “DAT/SERT ratio in transfected cells” value in [5] is reported as 0.25. In addition, the “Effect on locomotion vs saline (post hoc analysis)” value in assay [6] (1 mg/kg i.v., first dose) is “did not significantly increase locomotion”. Besides, the “Peak effect on ambulation above baseline” value in assay [6] (setting [13]) is reported as 30 fold. Moreover, in assay [6] (60 min after 3 mg/kg i.v.), the “Ambulation above baseline at the 120 min point” value was “about 18 fold”. The “Duration of behavioral activation (forward ambulation) post-injection” value (“Duration of behavioral activation” below) in assay [6] is “at least 2 h”.
Regarding `CC(N)Cc1ccc2occc2c1` (stereo not shown) [5-APB, 1-(1-Benzofuran-5-yl)propan-2-amine], in [1], the EC50 was 21 ± 4 nM, the “Times more potent than MDA at NET release” value is 2–3 times and the Emax was 103%. The “Peak effect on dialysate 5-HT above baseline” value in assay [4] (setting [14]) is 17.7 fold. Further, in [4] (20 min after 0.3 mg/kg i.v.), the “Increase of dialysate 5-HT” value stood at 5.7 fold. Moreover, in assay [4] (120 min point, 60 min after 1.0 mg/kg i.v.), the “Dialysate 5-HT above baseline at the 120 min point” value is 11.3 fold. Further, in assay [2], the midpoint of the response, the EC50, lay at 19 ± 2 nM and the Emax was 104%. Also, in [2] (setting [12]), the “Times more potent than 5-MAPB at SERT release” value is recorded as 3.4 times and the “Times more potent than MDA at SERT release” value is recorded as 8.5 fold. Also, in assay [3], the EC50 worked out at 31 ± 3 nM, the “Times more potent than MDA at DAT release” value is reported as 3.4 fold and the maximal effect (Emax) was 103%. For the same compound, the “DAT/SERT ratio from uptake inhibition potencies” value in assay [5] is recorded as 0.05. Further, the “Increase in dialysate dopamine” value in assay [7] is on record as 8 fold. Moreover, the “ED50 to substitute for the MDMA stimulus cue” value in assay [8] (i.p.) is reported as 0.27 mg/kg. Also, in assay [8], the “Substitution for the discriminative stimulus effects of MDMA” value is “fully substitutes”. The “Effect on dialysate dopamine vs saline (post hoc test)” value in assay [9] (0.3 mg/kg i.v.) is listed as “failed to significantly increase dopamine levels”. Moreover, the “Peak increase of dialysate dopamine above baseline” value in assay [9] came out at 6.7 fold. Further, the “ED50 for increase of forward locomotion” value in [10] (i.p.) is reported as 3.27 mg/kg. The “Potency to stimulate activity, fold greater than that of MDMA” value in assay [10] (Gatch et al. 2019) was “at least 3 fold”. In addition, the “Increase in dialysate 5-HT” value in assay [11] (oral 0.08 mmol/kg (~17 mg/kg), corpus striatum, male CD-1 mice) was 23 fold. Further, the “Time the rise in extracellular 5-HT was maintained post-injection” value in assay [11] (oral 0.08 mmol/kg, mice) is “up to 3 h”. Further, in assay [6] (setting [14]), the “Peak effect on ambulation above baseline” value was 21 fold. In addition, the “Ambulation above baseline at the 120 min point” value in assay [6] (60 min after 1.0 mg/kg i.v.) stood at 14.0 fold. Besides, the “Duration of behavioral activation” value in assay [6] was “at least 2 h”.
As to `CC(N)Cc1ccc2ccoc2c1` (stereo not shown) [6-APB, 1-(1-benzofuran-6-yl)propan-2-amine], in assay [1], the midpoint of the response, the EC50, lay at 14 ± 2 nM; the “Times more potent than MDA at NET release” value is 2–3 times; the maximal effect (Emax) was 98%. For the same compound, the “Peak effect on dialysate 5-HT above baseline” value in [4] (setting [14]) was 16 fold. In assay [2], the EC50 is 36 ± 5 nM and the Emax is 100%. In addition, in assay [2] (setting [12]), the “Times more potent than MDA at SERT release” value was 4.5 fold. In assay [3], the EC50 was found to be 10 ± 1 nM, the “Times more potent than MDA at DAT release” value was found to be 10 fold and the maximal effect (Emax) stood at 101%. The “DAT/SERT ratio from uptake inhibition potencies” value in assay [5] was 0.29. In addition, the “Peak increase of dialysate dopamine above baseline” value in assay [9] stood at 8.4 fold. In assay [9] (20 min after 0.3 mg/kg i.v.), the “Increase of dialysate dopamine” value is on record as 2.6 fold. For the same compound, the “Increase of dialysate dopamine” value in assay [9] (40 min after 0.3 mg/kg i.v.) was found to be 3.3 fold. In addition, in assay [6] (0.3 mg/kg i.v.), the “Effect on locomotion vs saline (post hoc analysis)” value is given as “failed to result in significant increases in locomotion”. Further, in assay [6] (setting [14]), the “Peak effect on ambulation above baseline” value is 24 fold. Also, the “Duration of behavioral activation” value in assay [6] is given as “at least 2 h”.
In the case of `CNC(C)Cc1ccc2c(c1)OCO2` (racemic) [MDMA, (±)-3,4-methylenedioxymethamphetamine HCl, reference compound], the results for the EC50 in assay [1], in assay [2] and in assay [3] were 90 ± 13 nM, 85 ± 16 nM and 120 ± 8 nM, respectively. The Emax was 99% in [1], 104% in assay [2] and 101% in assay [3]. For the same compound, the “DAT/SERT ratio in transfected cells” value in [5] was 0.12.
Turning to `CNC(C)Cc1ccc2ccoc2c1` (stereo not shown) [6-MAPB], in assay [1], the “NET release %Emax” value is on record as 100% and the “Times more potent than MDMA at NET release” value is reported as at least 3.75 times. For the same compound, in [2], the “SERT release %Emax” value amounted to 106%. In addition, in assay [2] (setting [12]), the “Times more potent than MDMA at SERT release” value is “up to 2.5 times”. Besides, in [3], the “DAT release %Emax” value is recorded as 106% and the “Times more potent than MDMA at DAT release” value is “at least 3 times”.
